Experiment [1] addresses Histone deacetylase (HDAC1 and HDAC2) (Homo sapiens, UniProt Q13547+Q92769). In words: Inhibition of HDAC1/2 from human HeLa cells nuclear extract by cell free fluorimetric assay. In kind it is cell-based.
The target in experiment [2] is T1, Protein deacetylase HDAC6 (Homo sapiens, UniProt Q9UBN7).
T1 sequence (Q9UBN7 whole entry): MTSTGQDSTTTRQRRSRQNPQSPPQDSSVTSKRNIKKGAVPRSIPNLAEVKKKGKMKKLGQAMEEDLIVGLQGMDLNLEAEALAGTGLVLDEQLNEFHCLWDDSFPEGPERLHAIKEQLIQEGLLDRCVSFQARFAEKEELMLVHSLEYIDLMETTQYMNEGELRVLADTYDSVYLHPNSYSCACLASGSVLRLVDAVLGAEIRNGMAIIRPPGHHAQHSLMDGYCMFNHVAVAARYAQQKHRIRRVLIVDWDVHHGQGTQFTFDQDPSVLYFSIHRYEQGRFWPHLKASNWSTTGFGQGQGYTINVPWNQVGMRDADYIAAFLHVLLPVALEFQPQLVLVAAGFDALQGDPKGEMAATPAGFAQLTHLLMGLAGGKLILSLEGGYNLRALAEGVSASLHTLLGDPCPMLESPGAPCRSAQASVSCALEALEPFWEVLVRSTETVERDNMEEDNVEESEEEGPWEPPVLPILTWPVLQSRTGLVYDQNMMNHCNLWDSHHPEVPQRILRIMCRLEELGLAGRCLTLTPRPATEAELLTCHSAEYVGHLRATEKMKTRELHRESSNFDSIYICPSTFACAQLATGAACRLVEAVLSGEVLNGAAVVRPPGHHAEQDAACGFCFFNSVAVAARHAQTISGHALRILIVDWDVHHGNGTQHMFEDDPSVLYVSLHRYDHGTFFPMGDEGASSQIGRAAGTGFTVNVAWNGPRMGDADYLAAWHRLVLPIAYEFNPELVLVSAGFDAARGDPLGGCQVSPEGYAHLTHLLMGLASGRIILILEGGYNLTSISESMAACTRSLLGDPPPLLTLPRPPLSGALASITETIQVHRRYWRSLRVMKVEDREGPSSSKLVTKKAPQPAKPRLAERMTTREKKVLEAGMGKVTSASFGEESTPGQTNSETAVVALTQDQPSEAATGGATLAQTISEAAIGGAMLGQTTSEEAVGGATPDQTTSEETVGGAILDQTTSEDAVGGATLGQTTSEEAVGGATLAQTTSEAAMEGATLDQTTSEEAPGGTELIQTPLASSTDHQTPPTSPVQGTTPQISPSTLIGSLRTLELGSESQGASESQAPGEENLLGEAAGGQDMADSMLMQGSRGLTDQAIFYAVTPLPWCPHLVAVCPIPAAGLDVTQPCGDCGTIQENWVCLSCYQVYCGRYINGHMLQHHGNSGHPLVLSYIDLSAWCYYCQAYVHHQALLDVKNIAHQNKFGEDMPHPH
In words: Inhibition of HDAC6 from human HeLa cells nuclear extract by cell free fluorimetric assay.

A further experiment deals with SK-MES-1. In words: Cytotoxicity against human SKMES1 cells after 72 hrs by trypan blue exclusion assay. In kind it is functional, cell-based. Particulars: SK-MES-1, 72 h.
For a further experiment, the system named is NCI-H69. Nature of the experiment: Cytotoxicity against human NCI-H69 cells after 72 hrs by trypan blue exclusion assay. The class given is functional, cell-based. Conditions: NCI-H69, 72 h.
In a further experiment the test system is DU-145. In words: Cytotoxicity against human DU145 cells after 72 hrs by trypan blue exclusion assay. The class given is functional, cell-based. Particulars: DU-145, 72 h. A digest of the protocol: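 DU-145 prostate cancer cells kept in recommended complete medium at 37 °C, 5% CO₂, passaged 24 h before dosing. Compounds taken from 10 mM DMSO stocks and diluted in DMSO plus fresh medium, final DMSO 0.1%; control wells got fresh medium only. Viability read by trypan blue staining after 72 h. EC₅₀ = concentration giving 50% loss of viability, from duplicate of four simultaneous experiments.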

Experiment [3] can be described thus: Cytotoxicity against human primary lung fibroblasts after 72 hrs by trypan blue exclusion assay. The class given is ADME, cell-based. Particulars: Fibroblast.
The next experiment relates to HMEC. Nature of the experiment: Cytotoxicity against HMEC after 72 hrs by trypan blue exclusion assay. The class given is ADME, cell-based. Particulars: Homo sapiens.
The target in a further experiment is T2, Histone deacetylase 8 (Homo sapiens, UniProt Q9BY41).
T2 sequence (Q9BY41 whole entry): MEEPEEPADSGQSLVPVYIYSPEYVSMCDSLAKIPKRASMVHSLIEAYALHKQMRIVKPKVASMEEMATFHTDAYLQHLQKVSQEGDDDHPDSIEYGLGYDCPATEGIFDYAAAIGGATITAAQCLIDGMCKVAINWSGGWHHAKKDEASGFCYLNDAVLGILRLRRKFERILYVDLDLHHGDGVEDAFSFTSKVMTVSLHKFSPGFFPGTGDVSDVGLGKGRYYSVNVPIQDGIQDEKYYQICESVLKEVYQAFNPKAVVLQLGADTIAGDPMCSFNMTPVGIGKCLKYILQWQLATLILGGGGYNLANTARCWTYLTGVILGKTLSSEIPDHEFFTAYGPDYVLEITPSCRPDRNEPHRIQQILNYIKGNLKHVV
Nature of the experiment: Inhibition of HDAC8 from human HeLa cells nuclear extract by cell free fluorimetric assay.

Results on four molecules are retold here after ChEMBL document CHEMBL1139366, “Non-peptide macrocyclic histone deacetylase inhibitors” (J Med Chem, 2009).

Bounds are passed on as bounds.

As usually defined, the IC50 is the midpoint of a concentration-inhibition curve. A higher IC50 goes with a need for much substance. The EC50 is the concentration at which the effect is half-maximal. A low value points to a more potent agent.

Regarding `CC[C@H]1OC(=O)[C@H](C)[C@@H](O[C@H]2C[C@@](C)(OC)[C@@H](O)[C@H](C)O2)[C@H](C)[C@@H](O[C@@H]2O[C@H](C)C[C@H](N(C)Cc3ccc(-c4cn(CCCCCCC(=O)NO)nn4)cc3)[C@H]2O)[C@](C)(OC)C[C@@H](C)C(=O)[C@H](C)[C@@H](O)[C@]1(C)O`, the IC50 in experiment [1] stood at 0.0041 µM; in experiment [2], 0.0893 µM. The EC50 was 1.33 µM in the experiment on SK-MES-1; 1.45 µM in the experiment with NCI-H69; 1.12 µM in the experiment with DU-145; more than 10 µM in experiment [3]; more than 10 µM in the experiment on HMEC.

Take `CC[C@H]1OC(=O)[C@H](C)[C@@H](O)[C@H](C)[C@@H](O[C@@H]2O[C@H](C)C[C@H](N(C)Cc3ccc(-c4cn(CCCCCCC(=O)NO)nn4)cc3)[C@H]2O)[C@](C)(OC)C[C@@H](C)C(=O)[C@H](C)[C@@H](O)[C@]1(C)O`: the IC50 in experiment [1] is 0.0019 µM; in experiment [2], 0.148 µM. The 50% effective concentration (EC50) in the experiment on SK-MES-1 is 1.28 µM; with NCI-H69, 1.49 µM; in the experiment with DU-145 it was 1.05 µM; in experiment [3], more than 10 µM; with HMEC, more than 10 µM.

Turning to `CC[C@H]1OC(=O)[C@H](C)[C@@H](O)[C@H](C)[C@@H](O[C@@H]2O[C@H](C)C[C@H](N(C)Cc3ccc(-c4cn(CCCCCCC(=O)NO)nn4)cc3)[C@H]2O)[C@](C)(O)C[C@@H](C)CN(C)[C@H](C)[C@@H](O)[C@]1(C)O`, the half-maximal inhibitory concentration (IC50) in experiment [1] is 0.0106 µM; on Histone deacetylase 8 it was 1.02 µM; in experiment [2], 0.117 µM. Moreover, the EC50 in the experiment with SK-MES-1 was 2.56 µM; in the experiment on NCI-H69 it was 3.01 µM; in the experiment on DU-145 it was 1.97 µM; in experiment [3], more than 10 µM; in the experiment with HMEC, more than 10 µM.

Consider `CC[C@H]1OC(=O)[C@H](C)[C@@H](O[C@H]2C[C@@](C)(OC)[C@@H](O)[C@H](C)O2)[C@H](C)[C@@H](O[C@@H]2O[C@H](C)C[C@H](N(C)Cc3ccc(-c4cn(CCCCCCC(=O)NO)nn4)cc3)[C@H]2O)[C@](C)(O)C[C@@H](C)CN(C)[C@H](C)[C@@H](O)[C@]1(C)O`, for which the figures for the IC50 (in experiment [1]; at Histone deacetylase 8; in experiment [2]) were 0.0139 µM, 0.994 µM and 0.078 µM, respectively. Besides, the EC50 was 2.33 µM in the experiment on SK-MES-1; 3.45 µM with NCI-H69; 1.88 µM with DU-145; more than 10 µM in experiment [3]; more than 10 µM with HMEC.
